Data from ChEMBL document CHEMBL4414558, “Dehydroabietylamine Ureas and Thioureas as Tyrosyl-DNA Phosphodiesterase 1 Inhibitors That Enhance the Antitumor Effect of Temozolomide on Glioblastoma Cells” (J Nat Prod, 2019).

Tests used:
[1] = test system: MCF7; experiment: Cytotoxicity activity against human MCF7 cells assessed as reduction in cell viability incubated for 72 hrs by MTT assay; format: cell-based; settings: MCF7, 72 h
[2] = test system: U-937; experiment: Cytotoxicity activity against human U937 cells assessed as reduction in cell viability incubated for 72 hrs by MTT assay; format: cell-based; settings: U-937, 72 h
[3] = test system: A549; experiment: Cytotoxicity activity against human A549 cells assessed as reduction in cell viability incubated for 72 hrs by MTT assay; format: cell-based; settings: A549, 72 h
[4] = target: Tyrosyl-DNA phosphodiesterase 1 (Homo sapiens, UniProt Q9NUW8); experiment: Inhibition of recombinant TDP1 (unknown origin) using 5'-(5,6 FAM-aac gtc agg gtc ttc c-BHQ1)-3' as substrate measured every 55 secs for 8 mins by fluorescence based assay
Sequence of Tyrosyl-DNA phosphodiesterase 1 (Homo sapiens, UniProt Q9NUW8) (Q9NUW8 whole entry): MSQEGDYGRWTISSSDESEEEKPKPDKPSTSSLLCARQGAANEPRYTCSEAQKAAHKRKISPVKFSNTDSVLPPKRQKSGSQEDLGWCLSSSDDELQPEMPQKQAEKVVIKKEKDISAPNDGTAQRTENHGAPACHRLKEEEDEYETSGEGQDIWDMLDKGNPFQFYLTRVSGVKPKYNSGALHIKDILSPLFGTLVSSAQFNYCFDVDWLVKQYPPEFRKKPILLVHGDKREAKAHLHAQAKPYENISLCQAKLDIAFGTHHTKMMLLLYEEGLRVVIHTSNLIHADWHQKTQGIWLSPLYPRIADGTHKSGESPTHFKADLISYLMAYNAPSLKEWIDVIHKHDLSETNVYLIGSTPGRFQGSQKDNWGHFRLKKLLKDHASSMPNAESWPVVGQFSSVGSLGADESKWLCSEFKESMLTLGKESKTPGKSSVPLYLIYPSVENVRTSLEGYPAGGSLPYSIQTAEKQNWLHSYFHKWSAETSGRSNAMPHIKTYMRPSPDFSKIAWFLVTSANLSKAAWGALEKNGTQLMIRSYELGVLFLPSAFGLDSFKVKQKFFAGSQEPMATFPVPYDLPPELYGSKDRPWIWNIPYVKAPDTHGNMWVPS
Outline: (§1)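 Purified TDP1, either wild-type or the H493R mutant, tested against the fluorogenic substrate. The IC50 is the compound concentration that cuts enzyme activity by 50%.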

[5] = Cytotoxicity activity against human MDA-MB cells assessed as reduction in cell viability incubated for 72 hrs by MTT assay; format: cell-based
[6] = test system: U-87 MG; experiment: Cytotoxicity activity against human U87MG cells assessed as reduction in cell viability incubated for 72 hrs by MTT assay; format: cell-based, U-87MG ATCC
[7] = Cytotoxicity activity against human SK-MEL-8 cells assessed as reduction in cell viability incubated for 72 hrs by MTT assay; format: cell-based
[8] = target: Poly [ADP-ribose] polymerase 1 (Homo sapiens) (UniProt P09874); experiment: Inhibition of PARP1 (unknown origin) assessed as residual activity at 100 uM relative to control
Sequence of Poly [ADP-ribose] polymerase 1 (Homo sapiens) (P09874 whole entry): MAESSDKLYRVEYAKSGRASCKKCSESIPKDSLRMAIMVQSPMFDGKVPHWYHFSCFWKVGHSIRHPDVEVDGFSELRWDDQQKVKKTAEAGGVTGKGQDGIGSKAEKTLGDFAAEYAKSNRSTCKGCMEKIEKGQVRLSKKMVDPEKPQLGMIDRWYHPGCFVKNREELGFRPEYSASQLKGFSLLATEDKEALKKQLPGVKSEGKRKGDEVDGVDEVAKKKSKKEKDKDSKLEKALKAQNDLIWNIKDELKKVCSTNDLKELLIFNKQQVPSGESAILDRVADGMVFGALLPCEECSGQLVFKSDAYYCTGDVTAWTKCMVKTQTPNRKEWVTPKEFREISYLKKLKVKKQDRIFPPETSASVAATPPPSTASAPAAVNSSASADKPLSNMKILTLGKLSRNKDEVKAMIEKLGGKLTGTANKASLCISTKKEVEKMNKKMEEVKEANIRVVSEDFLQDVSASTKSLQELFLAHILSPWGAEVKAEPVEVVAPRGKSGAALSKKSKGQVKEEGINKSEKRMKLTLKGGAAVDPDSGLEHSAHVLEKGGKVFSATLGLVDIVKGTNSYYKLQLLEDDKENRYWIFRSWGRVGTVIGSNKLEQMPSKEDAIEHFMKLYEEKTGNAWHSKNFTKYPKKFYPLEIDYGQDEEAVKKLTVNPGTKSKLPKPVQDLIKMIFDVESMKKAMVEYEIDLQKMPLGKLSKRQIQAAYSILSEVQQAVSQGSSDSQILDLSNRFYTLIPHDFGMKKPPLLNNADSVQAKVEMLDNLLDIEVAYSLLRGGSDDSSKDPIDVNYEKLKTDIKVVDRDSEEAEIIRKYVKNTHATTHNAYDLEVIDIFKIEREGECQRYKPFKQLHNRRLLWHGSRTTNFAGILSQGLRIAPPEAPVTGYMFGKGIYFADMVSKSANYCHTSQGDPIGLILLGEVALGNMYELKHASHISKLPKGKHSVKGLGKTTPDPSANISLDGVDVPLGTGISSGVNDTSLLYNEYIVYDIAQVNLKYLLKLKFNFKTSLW

[9] = test system: WI-38; experiment: Cytotoxicity activity against human WI38 cells assessed as reduction in cell viability incubated for 72 hrs by MTT assay; format: cell-based; settings: WI-38, 72 h
[10] = test system: SNB-19; experiment: Cytotoxicity activity against human SNB19 cells assessed as reduction in cell viability incubated for 72 hrs by MTT assay; format: cell-based; settings: SNB-19, 72 h
[11] = target: Poly [ADP-ribose] polymerase 2 (Homo sapiens) (UniProt Q9UGN5); experiment: Inhibition of PARP2 (unknown origin) assessed as residual activity at 100 uM relative to control
Sequence of Poly [ADP-ribose] polymerase 2 (Homo sapiens) (Q9UGN5 whole entry): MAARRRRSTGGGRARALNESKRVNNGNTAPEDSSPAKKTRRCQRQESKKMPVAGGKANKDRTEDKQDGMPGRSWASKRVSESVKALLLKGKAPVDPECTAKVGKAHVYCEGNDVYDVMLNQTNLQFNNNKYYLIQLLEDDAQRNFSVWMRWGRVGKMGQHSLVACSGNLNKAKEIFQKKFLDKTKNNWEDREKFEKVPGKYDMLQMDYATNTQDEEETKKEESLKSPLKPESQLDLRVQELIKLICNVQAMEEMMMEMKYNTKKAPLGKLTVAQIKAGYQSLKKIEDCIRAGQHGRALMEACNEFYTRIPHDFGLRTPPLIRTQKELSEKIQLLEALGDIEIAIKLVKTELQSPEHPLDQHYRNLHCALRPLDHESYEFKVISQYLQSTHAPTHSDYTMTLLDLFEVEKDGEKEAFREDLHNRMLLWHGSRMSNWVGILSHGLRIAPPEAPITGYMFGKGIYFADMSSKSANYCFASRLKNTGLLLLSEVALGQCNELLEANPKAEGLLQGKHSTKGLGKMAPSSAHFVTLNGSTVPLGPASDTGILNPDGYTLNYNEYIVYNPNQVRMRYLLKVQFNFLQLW

[12] = target: Tyrosyl-DNA phosphodiesterase 1 (Homo sapiens, UniProt Q9NUW8, H493R); experiment: Inhibition of recombinant TDP1 H493R mutant (unknown origin) using 5'-(5,6 FAM-aac gtc agg gtc ttc c-BHQ1)-3' as substrate measured every 55 secs for 8 mins by fluorescence based assay; outline: as §1
Sequence of Tyrosyl-DNA phosphodiesterase 1 (Homo sapiens, UniProt Q9NUW8, H493R) (Q9NUW8 whole entry H493R): as the sequence (Q9NUW8 whole entry) above, with H493R counted along it

[13] = test system: T98G; experiment: Cytotoxicity activity against human T98G cells assessed as reduction in cell viability incubated for 72 hrs by MTT assay; format: cell-based
[14] = test system: U-87 MG; experiment: Potentiation of TMZ-induced cytotoxicity against human U87MG cells assessed as combination index at 100 uM incubated for 72 hrs in presence of 2000 uM TMZ by MTT assay; format: functional, U-87MG ATCC
[15] = test system: U-87 MG; experiment: Potentiation of TMZ-induced cytotoxicity against human U87MG cells assessed as cell viability at 100 uM incubated for 72 hrs in presence of 2000 uM TMZ by MTT assay (reference value: 100%); format: functional, U-87MG ATCC
[16] = test system: SNB-19; experiment: Potentiation of TMZ-induced cytotoxicity against human SNB19 cells assessed as combination index at 75 uM incubated for 72 hrs in presence of 2000 uM TMZ by MTT assay; format: functional
[17] = test system: U-87 MG; experiment: Potentiation of TMZ-induced cytotoxicity against human U87MG cells assessed as cell viability at 100 uM incubated for 72 hrs in presence of 2500 uM TMZ by MTT assay (reference value: 100%); format: functional, U-87MG ATCC
[18] = test system: U-87 MG; experiment: Potentiation of TMZ-induced cytotoxicity against human U87MG cells assessed as reduction in cell viability at 100 uM incubated for 72 hrs in presence of 2500 uM TMZ by MTT assay relative to TMZ alone; format: functional, U-87MG ATCC
[19] = test system: SNB-19; experiment: Potentiation of TMZ-induced cytotoxicity against human SNB19 cells assessed as combination index at 100 uM incubated for 72 hrs in presence of 1250 uM TMZ by MTT assay; format: functional
[20] = test system: SNB-19; experiment: Potentiation of TMZ-induced cytotoxicity against human SNB19 cells assessed as cell viability at 100 uM incubated for 72 hrs in presence of 1250 uM TMZ by MTT assay (Rvb =100%); format: functional
[21] = test system: SNB-19; experiment: Potentiation of TMZ-induced cytotoxicity against human SNB19 cells assessed as reduction in cell viability at 75 uM incubated for 72 hrs in presence of 2000 uM TMZ by MTT assay relative to TMZ alone; format: functional
[22] = test system: U-87 MG; experiment: Potentiation of TMZ-induced cytotoxicity against human U87MG cells assessed as combination index at 100 uM incubated for 72 hrs in presence of 2500 uM TMZ by MTT assay; format: functional, U-87MG ATCC
[23] = test system: SNB-19; experiment: Potentiation of TMZ-induced cytotoxicity against human SNB19 cells assessed as cell viability at 75 uM incubated for 72 hrs in presence of 2000 uM TMZ by MTT assay (Rvb =100%); format: functional

Row | Compound | IC50 [1] [µM] | IC50 [2] [µM] | IC50 [3] [µM] | IC50 [4] [µM] | IC50 [5] [µM] | IC50 [6] [µM] | IC50 [7] [µM] | Activity [8] [%] | IC50 [9] [µM] | IC50 [10] [µM] | Activity [11] [%] | IC50 [12] [µM] | IC50 [13] [µM] | other results
1 | C=CCNC(=S)NC[C@]1(C)CCC[C@]2(C)c3ccc(C(C)C)cc3CC[C@@H]12 | 10 | 22.2 | 100 | 0.57 | > 100 | > 100 | > 100 | 104 | 50 | < 10 | 98 | > 50 | > 100 | 
2 | CC(C)c1ccc2c(c1)CC[C@H]1[C@](C)(CNC(=O)NCC3(C)CC(NC(=O)NC[C@]4(C)CCC[C@]5(C)c6ccc(C(C)C)cc6CC[C@@H]45)CC(C)(C)C3)CCC[C@]21C (some centres not stated) | > 100 | > 100 | > 100 | 0.09 | > 100 | > 100 | > 100 | 92 | > 100 | > 100 | 94 | 5.4 | > 100 | CI [14]: 1.7; Activity [15]: 109.2%; CI [16]: 0.34; Activity [17]: 90.9%; fold change (FC) [18]: 1.1; CI [19]: 0.97; Activity [20]: 97.3%; fold change (FC) [21]: 1.1; CI [22]: 0.77; Activity [23]: 89%
3 | CC(C)c1ccc2c(c1)CC[C@H]1[C@](C)(CNC(=O)NC3CCCCC3)CCC[C@]21C | > 100 | > 100 | > 100 | 0.5 | > 100 | > 100 | > 100 | 96 | 52 | < 10 | 99 | 39.2 | > 100 | 
4 | Cc1ccc(NC(=O)NC[C@]2(C)CCC[C@]3(C)c4ccc(C(C)C)cc4CC[C@@H]23)cc1NC(=O)NC[C@]1(C)CCC[C@]2(C)c3ccc(C(C)C)cc3CC[C@@H]12 | > 100 | > 100 | > 100 | 0.11 | > 100 | > 100 | > 100 | 83 | > 100 | > 100 | 135 | 5.4 | > 100 | CI [14]: 1.03; Activity [15]: 100.7%; CI [16]: 0.27; Activity [17]: 82.1%; fold change (FC) [18]: 1.2; CI [19]: 0.99; Activity [20]: 99.5%; fold change (FC) [21]: 1.2; CI [22]: 0.63; Activity [23]: 84.4%
5 | CC(C)c1ccc2c(c1)CC[C@H]1[C@](C)(CNC(=O)Nc3ccccc3)CCC[C@]21C | > 100 | > 100 | > 100 | 0.95 | > 100 | > 100 | > 100 | 106 | > 100 | 17 | 129 | 24.1 | > 100 | 
6 | CC(C)c1ccc2c(c1)CC[C@H]1[C@](C)(CNC(=S)Nc3ccccc3)CCC[C@]21C | 26 | > 100 | > 100 | 0.71 | > 100 | > 100 | > 100 | 98 | 70 |  | 116 | 19.9 |  | 
7 | CC(C)c1ccc2c(c1)CC[C@H]1[C@](C)(CNC(=O)Nc3ccc(Cl)cc3)CCC[C@]21C | 52 | 15 | > 100 | 0.28 | > 100 | > 100 | > 100 | 93 | > 100 | < 10 | 93 | 34.1 | 21.2 | 
8 | CNC(=S)NC[C@]1(C)CCC[C@]2(C)c3ccc(C(C)C)cc3CC[C@@H]12 |  | 16.8 | 19.7 | 1.49 | > 100 | > 100 | > 100 | 110 |  | < 10 | 114 | > 50 | 73.3 | 
9 | CCNC(=S)NC[C@]1(C)CCC[C@]2(C)c3ccc(C(C)C)cc3CC[C@@H]12 |  | 18.7 | > 100 | 2.3 | > 100 | > 100 | > 100 | 100 |  | < 10 | 116 | > 50 | > 100 | 
10 | CCNC(=O)NC[C@]1(C)CCC[C@]2(C)c3ccc(C(C)C)cc3CC[C@@H]12 |  | 34.8 | > 100 | 3.7 | > 100 | > 100 | > 100 | 100 |  | < 10 | 116 | > 50 | > 100 | 
